In ChEMBL document CHEMBL1122517, “2-Phenylindoles. Relationship between structure, estrogen receptor affinity, and mammary tumor inhibiting activity in the rat” (1984):
Values joined by “and” are separate entries in the source; they are usually repeats but may differ in a detail not shown here. Identical values can stand only once.

Tests used:
[1] = molecular target: T1, Estrogen receptor (Mus musculus) (UniProt O08537+P19785); assay: Anti-uterotrophic activity in mice as uterus dry weight (mg)/body weight (g) *100 at 125 ug dose; type: functional, tissue-based
Outline: (§1)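 Immature female NMRI mice, 19 days old, groups of 10, given sc injections on 3 consecutive days. Each injection held 0.4 μg estrone plus the indole dose per animal, in olive oil (50 μL). Killed 24 h after the last injection. Uteri were fixed in Bouin solution, washed, and dried 24 h at 100 °C. Read-out was uterine dry weight (mg)/body weight (g) × 100, mean ± SD.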

[2] = species on record: Rattus norvegicus; assay: Partial remission (%) of DMBA-induced mammary carcinoma tumors in rats at 1.8 mg dose; type: functional
Outline: (§2)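 DMBA-induced tumors in Sprague-Dawley rats, entered when tumor area exceeded 140 mm². Dose per kg was given sc in olive oil, daily Monday to Thursday with a double dose Friday. Tumors were measured by calipers twice weekly. Tumor number was counted at the start of the test. Complete remission meant the tumor was no longer palpable. Partial remission meant reduction to ≤50% of initial size. New tumor appearance was recorded.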

[3] = molecular target: T1, Estrogen receptor (Mus musculus); assay: Uterotrophic activity in mice as uterus dry weight (mg)/body weight (g) *100 at 125 ug dose; type: functional, tissue-based
Outline: (§3)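 Immature 19-day-old female NMRI mice, groups of 10. Compound dose per animal in olive oil (50 µL) sc on 3 consecutive days. Mice were killed 24 h after the last injection. Uteri were Bouin-fixed 20 h, cleaned, washed with alcoholic LiCl, and dried at 100 °C for 24 h. Effect = uterine dry weight (mg)/body weight (g) ×100; mean ± SD.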

[4] = species on record: Rattus norvegicus; assay: Percent progressive DMBA-induced mammary carcinoma tumors in rats at 1.8 mg dose; type: functional
Outline: (§4)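 Female Sprague-Dawley rats, 50 days old, given a single 20 mg DMBA dose in 1 mL olive oil by gavage. Rats were palpated twice weekly from day 30, and those without tumors by day 70 were discarded. Rats were randomized once tumor area exceeded 140 mm². Drug dose was per kg in olive oil (1 mL/kg) sc, single dose Mon–Thu and double dose Fri. Tumor area (caliper, two perpendicular axes) and body weight were measured twice weekly.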

[5] = molecular target: T1, Estrogen receptor (Mus musculus); assay: Anti-uterotrophic activity in mice as uterus dry weight (mg)/body weight (g) *100 at 5 ug dose; type: functional, tissue-based; outline: as §1
[6] = species on record: Rattus norvegicus; assay: Percent unchanged DMBA-induced mammary carcinoma tumors in rats at 1.8 mg dose; type: functional; outline: as §4
[7] = molecular target: T1, Estrogen receptor (Mus musculus); assay: Anti-uterotrophic activity in mice as uterus dry weight (mg)/body weight (g) *100 at 25 ug dose; type: functional, tissue-based; outline: as §1
[8] = molecular target: T1, Estrogen receptor (Mus musculus); assay: Percentage inhibition of uterotrophic activity at 25 ug dose; type: functional
Outline: (§5)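 Antiuterotrophic test in immature 19-day-old female NMRI mice (n=10), dosed sc on 3 consecutive days with 0.4 µg estrone per animal per day plus compound in olive oil. Uterine dry weight/body weight ×100 was read 24 h after the last dose. Inhibition % = 100 − [(E_S,T − E_V)/(E_S − E_V)]×100.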

[9] = molecular target: T1, Estrogen receptor (Mus musculus); assay: Uterotrophic activity in mice as uterus dry weight (mg)/body weight (g) *100 at 1 ug dose; type: functional, tissue-based; outline: as §3
[10] = molecular target: T1, Estrogen receptor (Mus musculus); assay: Uterotrophic activity in mice as uterus dry weight (mg)/body weight (g) *100 at 5 ug dose; type: functional, tissue-based; outline: as §3
[11] = molecular target: T1, Estrogen receptor (Mus musculus); assay: Anti-uterotrophic activity in mice as uterus dry weight (mg)/body weight (g) *100 at 1 ug dose; type: functional, tissue-based; outline: as §1
[12] = species on record: Rattus norvegicus; assay: Number of DMBA-induced mammary carcinoma tumors in rats at 1.8 mg dose; type: functional; outline: as §2
[13] = species on record: Rattus norvegicus; assay: Change in DMBA-induced mammary carcinoma tumor area in rats at 1.8 mg dose; -75-656; type: functional
Outline: (§6)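 Female Sprague-Dawley rats got one 20 mg DMBA dose by gavage at 50 days old and were palpated twice weekly from day 30. Rats were randomized once tumor area exceeded 140 mm². Dose (per kg) was given sc in olive oil, once daily Monday to Thursday and doubled on Friday. Tumor area was taken from caliper measurements of two perpendicular axes, twice weekly. Change per animal is given as median % and range.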

[14] = species on record: Rattus norvegicus; assay: Change in body weight of DMBA-induced mammary carcinoma tumor bearing rats at 1.8 mg dose; type: functional
Outline: (§7)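 DMBA-induced tumor-bearing Sprague-Dawley rats (20 mg DMBA by gavage at 50 days old), randomized when tumor area exceeded 140 mm². Dose per kg was given sc in olive oil, single dose daily Monday to Thursday, double dose Friday. Body weight was measured twice weekly. Read-out was % change in body weight.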

[15] = molecular target: T1, Estrogen receptor (Mus musculus); assay: Percentage inhibition of uterotrophic activity at 125 ug dose; type: functional; outline: as §5
[16] = species on record: Rattus norvegicus; assay: Formation of new DMBA-induced mammary carcinoma tumors in rats at 1.8 mg dose; type: functional; outline: as §2
[17] = molecular target: T1, Estrogen receptor (Mus musculus); assay: Uterotrophic activity in mice as uterus dry weight (mg)/body weight (g) *100 at 25 ug dose; type: functional, tissue-based; outline: as §3
[18] = species on record: Rattus norvegicus; assay: Change in DMBA-induced mammary carcinoma tumor area in rats at 4 mg dose; -100-47; type: functional; outline: as §6
[19] = species on record: Rattus norvegicus; assay: Change in DMBA-induced mammary carcinoma tumor area in rats at 4 mg dose; type: functional; outline: as §6
[20] = species on record: Rattus norvegicus; assay: Complete remission (%) of DMBA-induced mammary carcinoma tumors in rats at 4 mg dose; type: functional; outline: as §2
[21] = species on record: Rattus norvegicus; assay: Number of DMBA-induced mammary carcinoma tumors in rats at 4 mg dose; type: functional; outline: as §2
[22] = species on record: Rattus norvegicus; assay: Change in body weight of DMBA-induced mammary carcinoma tumor bearing rats at 4 mg dose; type: functional; outline: as §7
[23] = molecular target: T1, Estrogen receptor (Mus musculus); assay: Percentage inhibition of uterotrophic activity at 1 ug dose; type: functional; outline: as §5
[24] = species on record: Rattus norvegicus; assay: Percent unchanged DMBA-induced mammary carcinoma tumors in rats at 4 mg dose; type: functional; outline: as §4
[25] = species on record: Rattus norvegicus; assay: Formation of new DMBA-induced mammary carcinoma tumors in rats at 4 mg dose; type: functional; outline: as §2
[26] = species on record: Rattus norvegicus; assay: Percent progressive DMBA-induced mammary carcinoma tumors in rats at 4 mg dose; type: functional; outline: as §4
[27] = species on record: Rattus norvegicus; assay: Partial remission (%) of DMBA-induced mammary carcinoma tumors in rats at 4 mg dose; type: functional; outline: as §4
[28] = molecular target: T1, Estrogen receptor (Mus musculus); assay: Percentage inhibition of uterotrophic activity at 5 ug dose; type: functional; outline: as §5
[29] = species on record: Rattus norvegicus; assay: Number of DMBA-induced mammary carcinoma tumors in rats at 2.8 mg dose; type: functional; outline: as §2
[30] = species on record: Rattus norvegicus; assay: Change in body weight of DMBA-induced mammary carcinoma tumor bearing rats at 2.8 mg dose; type: functional; outline: as §7
[31] = species on record: Rattus norvegicus; assay: Percent progressive DMBA-induced mammary carcinoma tumors in rats at 2.8 mg dose; type: functional; outline: as §4
[32] = species on record: Rattus norvegicus; assay: Formation of new DMBA-induced mammary carcinoma tumors in rats at 2.8 mg dose; type: functional; outline: as §2
[33] = species on record: Rattus norvegicus; assay: Change in DMBA-induced mammary carcinoma tumor area in rats at 2.8 mg dose; -39-458; type: functional; outline: as §6
[34] = species on record: Rattus norvegicus; assay: Partial remission (%) of DMBA-induced mammary carcinoma tumors in rats at 2.8 mg dose; type: functional; outline: as §4
[35] = species on record: Rattus norvegicus; assay: Percent unchanged DMBA-induced mammary carcinoma tumors in rats at 2.8 mg dose; type: functional; outline: as §4
[36] = species on record: Rattus norvegicus; assay: Formation of new DMBA-induced mammary carcinoma tumors in rats at 1.7 mg dose; type: functional; outline: as §2
[37] = species on record: Rattus norvegicus; assay: Number of DMBA-induced mammary carcinoma tumors in rats at 5.1 mg dose; type: functional; outline: as §2
[38] = species on record: Rattus norvegicus; assay: Percent progressive DMBA-induced mammary carcinoma tumors in rats at 5.1 mg dose; type: functional; outline: as §4
[39] = species on record: Rattus norvegicus; assay: Change in DMBA-induced mammary carcinoma tumor area in rats at 1.7 mg dose; 318-1054; type: functional; outline: as §6
[40] = species on record: Rattus norvegicus; assay: Formation of new DMBA-induced mammary carcinoma tumors in rats at 5.1 mg dose; type: functional; outline: as §2
[41] = species on record: Rattus norvegicus; assay: Partial remission (%) of DMBA-induced mammary carcinoma tumors in rats at 5.1 mg dose; type: functional; outline: as §4
[42] = species on record: Rattus norvegicus; assay: Percent progressive DMBA-induced mammary carcinoma tumors in rats at 1.7 mg dose; type: functional; outline: as §4
[43] = species on record: Rattus norvegicus; assay: Partial remission (%) of DMBA-induced mammary carcinoma tumors in rats at 1.7 mg dose; type: functional; outline: as §2
[44] = species on record: Rattus norvegicus; assay: Change in body weight of DMBA-induced mammary carcinoma tumor bearing rats at 5.1 mg dose; type: functional; outline: as §7
[45] = species on record: Rattus norvegicus; assay: Change in DMBA-induced mammary carcinoma tumor area in rats at 5.1 mg dose; -44-333; type: functional; outline: as §6
[46] = species on record: Rattus norvegicus; assay: Percent unchanged DMBA-induced mammary carcinoma tumors in rats at 5.1 mg dose; type: functional; outline: as §4
[47] = species on record: Rattus norvegicus; assay: Change in DMBA-induced mammary carcinoma tumor area in rats at 1.7 mg dose; type: functional; outline: as §6
[48] = species on record: Rattus norvegicus; assay: Change in DMBA-induced mammary carcinoma tumor area in rats at 5.1 mg dose; type: functional; outline: as §6
[49] = species on record: Rattus norvegicus; assay: Percent unchanged DMBA-induced mammary carcinoma tumors in rats at 1.7 mg dose; type: functional; outline: as §4
[50] = species on record: Rattus norvegicus; assay: Change in body weight of DMBA-induced mammary carcinoma tumor bearing rats at 1.7 mg dose; type: functional; outline: as §7
[51] = species on record: Rattus norvegicus; assay: Number of DMBA-induced mammary carcinoma tumors in rats at 1.7 mg dose; type: functional; outline: as §2
[52] = species on record: Rattus norvegicus; assay: Complete remission (%) of DMBA-induced mammary carcinoma tumors in rats at 5.1 mg dose; type: functional; outline: as §2

T1 sequence (O08537 whole entry, looked up): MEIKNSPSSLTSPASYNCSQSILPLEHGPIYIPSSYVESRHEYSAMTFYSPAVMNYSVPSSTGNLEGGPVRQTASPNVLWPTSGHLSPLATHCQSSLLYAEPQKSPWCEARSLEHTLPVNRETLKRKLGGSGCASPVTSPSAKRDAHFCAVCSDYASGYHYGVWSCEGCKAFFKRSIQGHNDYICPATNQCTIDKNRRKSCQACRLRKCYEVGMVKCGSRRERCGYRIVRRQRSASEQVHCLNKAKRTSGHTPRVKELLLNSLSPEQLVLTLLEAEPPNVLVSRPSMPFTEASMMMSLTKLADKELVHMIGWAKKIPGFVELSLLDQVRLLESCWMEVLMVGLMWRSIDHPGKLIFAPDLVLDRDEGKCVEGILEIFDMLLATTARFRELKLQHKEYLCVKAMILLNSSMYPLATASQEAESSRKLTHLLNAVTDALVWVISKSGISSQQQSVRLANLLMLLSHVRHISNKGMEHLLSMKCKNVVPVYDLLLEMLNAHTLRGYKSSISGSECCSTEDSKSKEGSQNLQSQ
T1 sequence (P19785 whole entry, looked up): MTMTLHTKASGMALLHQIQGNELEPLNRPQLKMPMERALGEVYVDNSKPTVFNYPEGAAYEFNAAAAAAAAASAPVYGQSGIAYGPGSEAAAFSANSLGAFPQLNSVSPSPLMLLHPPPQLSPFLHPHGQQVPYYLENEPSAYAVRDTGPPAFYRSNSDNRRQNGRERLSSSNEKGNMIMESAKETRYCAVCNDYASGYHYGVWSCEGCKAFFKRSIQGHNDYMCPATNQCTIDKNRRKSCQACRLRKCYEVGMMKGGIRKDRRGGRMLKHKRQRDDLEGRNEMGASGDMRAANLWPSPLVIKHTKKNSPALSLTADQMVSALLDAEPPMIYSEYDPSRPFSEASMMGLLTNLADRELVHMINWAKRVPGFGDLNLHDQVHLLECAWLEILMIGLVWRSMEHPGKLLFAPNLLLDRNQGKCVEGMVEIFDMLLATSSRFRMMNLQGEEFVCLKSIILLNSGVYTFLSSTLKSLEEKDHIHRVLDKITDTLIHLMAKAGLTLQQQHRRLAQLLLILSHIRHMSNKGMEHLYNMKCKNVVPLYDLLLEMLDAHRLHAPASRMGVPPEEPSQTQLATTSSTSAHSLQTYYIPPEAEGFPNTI

CCn1c(-c2ccc(OC(C)=O)cc2)c(C)c2cc(OC(C)=O)ccc21 [ZINDOXIFENE]
Anti-uterotrophic effect [1]: 37.8 and 33 | Partial remission [2]: 12% | Uterotrophic effect [3]: 19.5 and 30.5 | Progressed tumors [4]: 55% | Anti-uterotrophic effect [5]: 46.3 and 50.4 | Static tumors [6]: 14% | Anti-uterotrophic effect [7]: 53.5 and 33.5 | inhibition [8]: 45% | Uterotrophic effect [9]: 16.4 | Uterotrophic effect [10]: 14.1 and 19.6 | Anti-uterotrophic effect [11]: 38.5 and 51.1 | No. of tumors [12]: 33 | Change of tumor area [13]: -75% | Change of body weight [14]: 1% | inhibition [15]: 25% and 46% | New tumors [16]: 25 | Uterotrophic effect [17]: 17.9 and 21

CCc1c(-c2ccc(OC(C)=O)cc2)n(C)c2cc(OC(C)=O)ccc12
Anti-uterotrophic effect [1]: 34.7 | Uterotrophic effect [3]: 30 | Anti-uterotrophic effect [5]: 48.8 | Change of tumor area [18]: -100% | Anti-uterotrophic effect [7]: 33.5 | inhibition [8]: 56% | Uterotrophic effect [9]: 13.2 | Uterotrophic effect [10]: 16.2 | Anti-uterotrophic effect [11]: 47.6 | Change of tumor area [19]: -88% | Complete remission [20]: 43% | No. of tumors [21]: 18 | Change of body weight [22]: -7% | inhibition [23]: 17% | Static tumors [24]: 21% | New tumors [25]: 10 | Progressed tumors [26]: 7% | Partial remission [27]: 29% | inhibition [15]: 52% | inhibition [28]: 14% | Uterotrophic effect [17]: 20.4

CC/C(=C(\c1ccccc1)c1ccc(OCCN(C)C)cc1)c1ccccc1.O=C(O)CC(O)(CC(=O)O)C(=O)O [TAMOXIFEN CITRATE]
No. of tumors [29]: 34 | Change of body weight [30]: 0 | Progressed tumors [31]: 53 | New tumors [32]: 26 | Change of tumor area [33]: -39% | Partial remission [34]: 7% | Static remission [35]: 27%

CC(=O)Oc1ccc(-c2c(C)c3cc(OC(C)=O)ccc3n2C)cc1
New tumors [36]: 38 | Anti-uterotrophic effect [1]: 28.8 | Uterotrophic effect [3]: 20.9 | No. of tumors [37]: 37 | Progressed tumors [38]: 39% | Anti-uterotrophic effect [5]: 39.2 | Anti-uterotrophic effect [7]: 36.6 | inhibition [8]: 42% | Change of tumor area [39]: 318% | New tumors [40]: 37 | Uterotrophic effect [9]: 13.7 | Partial remission [41]: 10% | Uterotrophic effect [10]: 14.6 | Anti-uterotrophic effect [11]: 40 | Progressed tumors [42]: 70% | Partial remission [43]: 6% | Change of body weight [44]: 0% | Change of tumor area [45]: -44% | inhibition [23]: 33% | Static tumors [46]: 19% | Change of tumor area [47]: 577% | Change of tumor area [48]: 9% and 18% | inhibition [15]: 62% | inhibition [28]: 35% | Static tumors [49]: 15% | Uterotrophic effect [17]: 16.1 | Change of body weight [50]: 2% | No. of tumors [51]: 29 | Complete remission [52]: 32%
